Laboratory results: the M2OR odorant receptor database

Columns and labels:
Settings in all cases: stereoisomer not certain
[1] = biological target: T1, UniProt A2ATE5
T1 sequence (whole entry): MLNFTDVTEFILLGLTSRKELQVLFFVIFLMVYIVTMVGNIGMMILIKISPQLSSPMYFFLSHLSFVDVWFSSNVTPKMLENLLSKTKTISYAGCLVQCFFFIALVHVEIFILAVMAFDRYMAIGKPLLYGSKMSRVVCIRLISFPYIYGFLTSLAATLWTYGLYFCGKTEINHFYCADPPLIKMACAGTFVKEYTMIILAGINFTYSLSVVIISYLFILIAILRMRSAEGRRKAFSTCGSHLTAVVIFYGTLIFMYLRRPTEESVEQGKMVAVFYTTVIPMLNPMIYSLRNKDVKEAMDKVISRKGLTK
In short: (§1)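 Transient luciferase assays in mammalian cell lines were common, though methods varied by source. The values come from published papers and their supplementary material, with extra details from the original authors when needed. Responsive refers to a measured signal the original authors judged statistically different from baseline, and non-responsive (inactive) to the remainder.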

[2] = biological target: T2, UniProt A2AVB0
T2 sequence (whole entry): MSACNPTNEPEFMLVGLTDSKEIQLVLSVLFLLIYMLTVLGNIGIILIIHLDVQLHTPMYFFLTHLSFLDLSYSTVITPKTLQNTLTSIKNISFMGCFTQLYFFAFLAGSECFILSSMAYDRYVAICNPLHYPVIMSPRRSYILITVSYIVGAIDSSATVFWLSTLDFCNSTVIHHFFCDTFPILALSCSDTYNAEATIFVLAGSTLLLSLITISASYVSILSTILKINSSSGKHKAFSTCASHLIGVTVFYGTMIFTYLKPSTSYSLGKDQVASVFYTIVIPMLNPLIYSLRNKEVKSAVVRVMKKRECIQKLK
In short: as §1

[3] = biological target: T3, UniProt E9PVX1
T3 sequence (whole entry): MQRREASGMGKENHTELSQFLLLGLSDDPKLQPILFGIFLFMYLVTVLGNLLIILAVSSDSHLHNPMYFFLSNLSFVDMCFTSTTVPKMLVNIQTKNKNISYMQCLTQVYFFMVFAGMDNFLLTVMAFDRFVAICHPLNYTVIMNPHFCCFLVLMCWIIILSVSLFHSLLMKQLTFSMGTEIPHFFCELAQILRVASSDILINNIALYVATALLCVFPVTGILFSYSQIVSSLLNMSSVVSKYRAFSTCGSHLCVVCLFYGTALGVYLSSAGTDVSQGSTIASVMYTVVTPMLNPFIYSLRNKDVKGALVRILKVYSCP
In short: as §1

[4] = biological target: T4, UniProt E9PZ66
T4 sequence (whole entry): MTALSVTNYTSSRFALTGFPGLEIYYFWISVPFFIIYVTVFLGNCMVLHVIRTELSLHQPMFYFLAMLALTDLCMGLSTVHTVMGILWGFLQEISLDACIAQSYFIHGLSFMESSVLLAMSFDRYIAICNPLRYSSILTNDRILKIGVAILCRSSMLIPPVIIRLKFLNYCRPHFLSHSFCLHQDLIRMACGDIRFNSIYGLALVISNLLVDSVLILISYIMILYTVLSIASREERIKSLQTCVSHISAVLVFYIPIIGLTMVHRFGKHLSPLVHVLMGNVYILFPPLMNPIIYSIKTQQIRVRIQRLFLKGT
In short: as §1

[5] = biological target: T5, UniProt E9Q4X7
T5 sequence (whole entry): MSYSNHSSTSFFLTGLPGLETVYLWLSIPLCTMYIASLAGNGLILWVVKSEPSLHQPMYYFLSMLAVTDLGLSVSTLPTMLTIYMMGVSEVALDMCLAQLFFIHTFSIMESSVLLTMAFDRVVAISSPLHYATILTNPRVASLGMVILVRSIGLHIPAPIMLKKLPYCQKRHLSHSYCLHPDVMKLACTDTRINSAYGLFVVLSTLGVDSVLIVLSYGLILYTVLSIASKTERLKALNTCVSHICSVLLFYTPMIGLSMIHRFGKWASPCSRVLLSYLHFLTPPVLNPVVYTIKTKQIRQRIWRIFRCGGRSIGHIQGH
In short: as §1

[6] = biological target: T6, UniProt E9Q546
T6 sequence (whole entry): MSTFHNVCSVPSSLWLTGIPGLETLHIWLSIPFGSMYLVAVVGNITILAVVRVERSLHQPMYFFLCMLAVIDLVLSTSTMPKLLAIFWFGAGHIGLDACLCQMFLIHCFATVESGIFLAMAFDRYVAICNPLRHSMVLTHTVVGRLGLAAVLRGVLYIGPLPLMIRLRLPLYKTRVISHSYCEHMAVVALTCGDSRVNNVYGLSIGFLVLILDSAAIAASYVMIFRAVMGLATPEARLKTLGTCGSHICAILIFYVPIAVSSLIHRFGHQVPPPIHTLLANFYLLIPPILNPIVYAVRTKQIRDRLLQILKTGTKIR
In short: as §1

[7] = biological target: T7, UniProt E9Q6Z7
T7 sequence (whole entry): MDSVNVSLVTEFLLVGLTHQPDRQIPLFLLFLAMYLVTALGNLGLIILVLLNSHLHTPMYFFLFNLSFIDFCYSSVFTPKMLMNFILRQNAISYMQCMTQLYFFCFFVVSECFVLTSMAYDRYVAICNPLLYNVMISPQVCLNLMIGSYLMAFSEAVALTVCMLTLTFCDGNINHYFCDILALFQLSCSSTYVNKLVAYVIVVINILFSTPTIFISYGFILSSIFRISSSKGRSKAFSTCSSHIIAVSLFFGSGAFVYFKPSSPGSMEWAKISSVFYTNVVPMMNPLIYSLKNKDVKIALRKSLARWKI
In short: as §1

Measured: odorant receptor agonist call;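 note: active if original authors judged signal statistically different from baseline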

c1ccc2ncccc2c1
inactive: all assays above

CCCCCOC(=O)CC
inactive: all assays above

CCCCCCC=CC=O
inactive: all assays above

CCN(CC)CC
inactive: all assays above

CCc1ccccc1O
inactive: all assays above

COc1ccccc1
inactive: all assays above

CCCCCC(C=O)=Cc1ccccc1
inactive: all assays above

CCCCCCCCC=CC=O
inactive: all assays above

CCCCCCC(=O)OCCCC
inactive: all assays above

CC(C)=CCCC(C)=CCOC(=O)C(C)C
inactive: all assays above

COc1nccnc1C
inactive: all assays above

Cc1ccc(C(C)C)cc1
inactive: all assays above

Cc1ccc2c(c1)OCC(=O)CO2
inactive: all assays above

C=C1C2CCC(C2)C1(C)C (configuration not stated)
inactive: all assays above

CCCCCOC(=O)CCC
inactive: all assays above

CCOC(=O)C(C)CC (configuration not stated)
inactive: all assays above
